This is an account of results in ChEMBL document CHEMBL1134461, “Hexahydrochromeno[4,3-b]pyrrole derivatives as acetylcholinesterase inhibitors” (J Med Chem, 2001).

T1 sequence (P22303 whole entry): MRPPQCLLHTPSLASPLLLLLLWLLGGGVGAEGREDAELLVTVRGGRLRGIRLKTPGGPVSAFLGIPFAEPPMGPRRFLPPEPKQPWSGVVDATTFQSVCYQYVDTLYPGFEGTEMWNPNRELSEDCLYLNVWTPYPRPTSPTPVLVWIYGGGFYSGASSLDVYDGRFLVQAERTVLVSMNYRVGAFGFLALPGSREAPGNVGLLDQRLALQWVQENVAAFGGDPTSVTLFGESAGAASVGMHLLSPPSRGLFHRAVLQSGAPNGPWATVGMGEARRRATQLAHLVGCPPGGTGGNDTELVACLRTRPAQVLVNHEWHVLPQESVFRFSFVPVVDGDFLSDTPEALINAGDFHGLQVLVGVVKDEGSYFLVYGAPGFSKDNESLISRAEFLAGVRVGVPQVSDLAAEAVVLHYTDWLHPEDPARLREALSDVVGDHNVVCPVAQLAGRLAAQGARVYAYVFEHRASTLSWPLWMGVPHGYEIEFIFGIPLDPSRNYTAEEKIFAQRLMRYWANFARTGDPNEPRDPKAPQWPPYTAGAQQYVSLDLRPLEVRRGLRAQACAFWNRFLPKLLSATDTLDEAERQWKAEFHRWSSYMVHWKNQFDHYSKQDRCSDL

One test concerns the target T1, Acetylcholinesterase (Homo sapiens, UniProt P22303). The test is described as follows: Inhibitory activity against acetylcholinesterase in human erythrocytes. The test is classed as cell-based. In a few lines:
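Ellman colorimetric assay with human erythrocyte enzyme (AChE or BChE), 0.035 unit/mL, in 0.1 M phosphate buffer pH 8.0 with 340 μM DTNB. Inhibitor preincubated with enzyme 20 min, then 550 μM acetylthiocholine iodide added. […] IC50 read graphically from log concentration–inhibition curves; pIC50 is the mean of two independent measurements.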
On to `O=C(CCCCCCC(=O)NCCCCCCN1CC[C@H]2COc3ccccc3[C@H]21)NCCCCCCN1CC[C@H]2COc3ccccc3[C@H]21`, for which the IC50 (usually the concentration at which inhibition is half-maximal) was 9770 nM.

Regarding `CNC(=O)Oc1ccc2c(c1)OC[C@@H]1CC[N+](C)(C)[C@H]21`, the IC50 was 1820 nM. Molecule `CN1CC[C@H]2COc3c(O)cccc3[C@H]21` had an IC50 of 39800 nM. Same read-out and setting: for `CNC(=O)Oc1cccc2c1OC[C@@H]1CCN(C)[C@H]21` (stereo in doubt; (-)-4) the value was 22.9 nM; for `CNC(=O)Oc1cccc2c1OC[C@@H]1CCN(C)[C@H]21` (stereo in doubt; (+)-4), 74.1 nM; for `CNC(=O)Oc1ccc2c(c1)[C@@H]1[C@@H](CCN1C)CO2`, 16200 nM. As for `CNC(=O)Oc1ccc2c(c1)OC[C@@H]1CCN(C)[C@H]21`, the IC50 was 1950 nM.

In turn, `CNC(=O)Oc1cccc2c1OC[C@@H]1CCN(C)[C@H]21` (stereo in doubt; 4) [listing 1 of 2 here] gave a half-maximal inhibitory concentration (IC50) of 29.5 nM.

The target in the next test is T1, Acetylcholinesterase.
In turn, `CNC(=O)Oc1ccc2c(c1)[C@]1(C)CCN(C)[C@@H]1N2C` yielded a Kc of 250 nM. `CNC(=O)Oc1cccc2c1OC[C@@H]1CCN(C)[C@H]21` (stereo in doubt; 4) [listing 2 of 2 here] showed a Kc of 730 nM.

The target of the next test is T1, Acetylcholinesterase. The source holds these as a separate data set.
For the molecule `CNC(=O)Oc1cccc2c1OC[C@@H]1CCN(C)[C@H]21` (stereo in doubt; 4) [listing 2 of 2 here], the k3 was determined as 26.5 min⁻¹.
